Most compounds without a hit are left out; they make up all but 4.1% or so of the library.
KCC2 mod: KCC2 (human) Cl- transport modulation; hit rate 2.2% among 190,000; KCC2 cells, thallium flux FluoZin-2 fluorescence; B-score of Tl+ flux slope (higher = more flux/activation; lower = inhibition) at 10 µM;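 active = thallium flux slope and its plate-corrected score both differing from the plate sample mean at a set confidence after two filtering rounds, in either direction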;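 note: slope of fluorescence scaled to starting intensity during 10 to 20 s after thallium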
KCNQ1 block: blocks the human KCNQ1 potassium channel | P51787 | CHO-K1 KCNQ1, FluxOR thallium flux fluorescence; active compounds read high | B-score at 10 µM | hit rate 1.3% among 310,000;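 active = compounds whose thallium flux B-score, printed positive for inhibition, exceeds three library SD while starting fluorescence stays within three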;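 note: channel opened by potassium depolarization with thallium stimulus after 20 min compound exposure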
KCNK3 block: human KCNK3 channel inhibition, primary screen; O14649; CHO-KCNK3 thallium flux, FluxOR fluorescence; active compounds read low; B-score at 10 µM; hit rate 0.84% among 340,000; AID 602410;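 active = B-score under library mean minus 4 SD, starting fluorescence ratio at most library mean plus 5 SD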;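 note: more negative B-score means stronger inhibition of thallium flux through KCNK3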
KCNK9 inh: inhibitors of human KCNK9 two-pore domain potassium channel. Q9NPC2. HEK293 KCNK9, FluxOR thallium flux fluorescence; active compounds read low. B-score at 10 µM. hit rate 1.2% among 310,000;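 active = ratio B-score over 3 SD below the library mean, with starting fluorescence within 5 SD of its mean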;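 note: negative B-score means less thallium flux so channel inhibition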
Target sequence (Q9NPC2 whole entry, looked up, the tested form may be a part): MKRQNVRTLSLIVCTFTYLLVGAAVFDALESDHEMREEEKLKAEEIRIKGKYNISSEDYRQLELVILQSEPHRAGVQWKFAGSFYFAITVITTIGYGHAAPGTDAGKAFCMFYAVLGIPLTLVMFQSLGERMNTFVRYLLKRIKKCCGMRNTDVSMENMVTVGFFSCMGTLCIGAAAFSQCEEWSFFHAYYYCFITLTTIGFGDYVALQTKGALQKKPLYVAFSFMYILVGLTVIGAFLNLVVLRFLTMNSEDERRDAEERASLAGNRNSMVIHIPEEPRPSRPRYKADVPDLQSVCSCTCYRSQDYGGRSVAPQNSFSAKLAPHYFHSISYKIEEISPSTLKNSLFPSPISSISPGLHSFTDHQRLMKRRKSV
hERG rescue: hERG (human) protection from proarrhythmic block | Q12809 | CHO-hERG, FluxOR thallium flux, dofetilide IC70 present | activation (rescue from dofetilide block), less the hit threshold, % at 10 µM | hit rate 0.51% among 310,000 | AID 1511;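 active = activation above the mean of controls blocked by dofetilide plus 5 SD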;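 note: thallium influx through hERG after potassium depolarization seen as dye fluorescence rise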
KCNQ1 pot: potentiates or activates the human KCNQ1 potassium channel | P51787 | CHO-K1 KCNQ1, thallium flux FluxOR fluorescence; active compounds read high | B-score at 10 µM | hit rate 0.35% among 310,000;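 active = fluorescence ratio B-score, a plate-corrected score, at least three library SD, with initial intensity B-score within 5 SD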
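Schedule – 37 °C overnight plating, 90-min dark dye load, 20-min compound pretreatment · System – stable KCNQ1 CHO-K1 line · Probe or stimulus – thallium- and potassium-containing depolarizing buffer · Measured by – kinetic FluxOR fluorescence, 10 s baseline plus 110 s post-stimulus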
KCNK9 block conf: human KCNK9 inhibitor confirmation; AID 492992; inhibition, % at 10 µM; hit rate 43% among 4,900; HEK293 KCNK9 cells, FluxOR thallium flux fluorescence; shares compounds with KCNK9 inh;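 active = thallium signal inhibited by more than 5 SD of the compound-free buffer control wells, on both duplicate plates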;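 note: 0% = assay buffer control wells without compound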
Kir21 sel: mouse Kir2.1 off-target activity of KCNK9 modulators. inhibition, % at 10 µM. Kir2.1 cells, FluxOR thallium flux fluorescence. shares compounds with KCNK9 inh. hit rate 4% among 4,900;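 active = thallium signal drop more than 5 SD beyond the mean of the no-compound control wells, seen in both duplicate plates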;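 note: signal is fluorescence rise after thallium addition divided by baseline fluorescence; plate controls were assay buffer only for no effect and full block by chlorpromazine control for full effect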
HEK293 Tl ctr: second check of KCNK9 modulator effects in non-induced HEK293 cells; shares compounds with KCNK9 inh; FluxOR thallium flux; inhibition, % at 10 µM; hit rate 40% among 4,900; AID 492997;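 active = thallium signal drop beyond 5 SD of the untreated control mean, on both duplicate plates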;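 note: plate controls were buffer only IC0 wells for no effect and SID17386958 at its maximal inhibitory level for full effect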
Active calls of the source: *; i = inactive; nt = no result shown.

SMILES | KCC2 mod | KCNQ1 block | KCNK3 block | KCNK9 inh | hERG rescue | KCNQ1 pot | KCNK9 block conf | Kir21 sel | HEK293 Tl ctr
C=CCn1c(SCC(=O)Nc2ncc(Cc3ccc(Br)cc3)s2)nnc1-c1ccncc1 | nt | i | i | i | -9.0 | i | nt | nt | nt
Cn1nc(-c2ccc(N3CCCCC3)c(NC(=O)c3ccco3)c2)c2ccccc2c1=O | nt | i | i | -15* | -13.0 | i | 73.0%* | i | 36.0%*
COc1ccc(Cn2nc(-c3ccccc3)c(N3CCCCC3)cc2=O)cc1 | -0.166 | 7* | i | -16.5* | -15.1 | i | i | i | 28.0%*
CC1Cc2ccccc2N1C(=O)CO/N=C/c1ccc(OC(F)F)cc1 (stereo not given) | -2.41 | i | i | i | -7.0 | i | i | i | i
O=C(CCC(=O)c1ccc(Oc2ccccc2)cc1)Nc1cccc(Cl)c1Cl | -0.255 | i | i | i | -16.0 | i | i | i | 26.5%*
CCCNC(=S)N1CCN(C(c2ccccc2)c2ccccc2)CC1 | -0.65 | i | i | i | -8.1 | i | nt | nt | nt
O=C(COC(=O)c1cccc(OC(F)F)c1)Nc1ncccn1 | nt | nt | i | nt | nt | nt | nt | nt | nt
CCN(C(=O)C1CCCN(c2nc(-c3ccc(OC)cc3)no2)C1)c1ccccc1F (stereo not given) | nt | i | i | i | -11.5 | i | i | i | i
CCCn1c(SCC(=O)NC2CCCCC2)nnc1-c1ccco1 | nt | i | i | i | -1.8 | i | nt | nt | nt
Cc1ccc2cccc(N=Cc3c(C)[nH]n(-c4ccccc4)c3=O)c2n1 | 0.753 | i | i | -10* | -2.0 | i | 47.0%* | i | i
Cc1cccc(NC(=O)C23CCC(C)(C2Br)C3(C)C)c1 (stereo not given) | 0.0288 | i | i | i | -8.7 | i | i | i | i
CCc1ccc(-c2nn(-c3ccccc3)cc2C2SCC(=O)N2Cc2ccco2)cc1 (stereo not given) | 1.05 | i | i | i | -9.9 | i | i | i | i
COc1ccc(OC)c(Nc2nc(-c3sc(NC(=O)CC(C)C)nc3C)cs2)c1 | 0.59 | i | i | -16.5* | -8.1 | i | 39.5%* | i | 31.5%*
CC(C)c1ccc(NC(=O)c2cccc(Br)c2)cc1 | 0.388 | i | i | -8.76* | -8.0 | i | 38.5%* | i | i
O=C(CCCOc1ccccc1)NC1CCCc2ccccc21 (stereo not given) | 0.0788 | i | i | i | -5.4 | i | i | i | i
Nc1nc(SCc2ccc(Br)cc2)c2ncn(C3OC(CO)C(O)C3O)c2n1 (stereo not given) | nt | nt | i | nt | nt | nt | nt | nt | nt
COc1ccc(-c2c([C@H]3[C@@H]4C=CCC[C@@]4(C)C(=O)N3Cc3ccccc3)ccc3ccccc23)cc1OC | 0.84 | i | i | i | -18.2 | i | i | i | i
Cc1cccc(OCC(=O)N(Cc2nnc(-c3ccccc3Cl)o2)C2CC2)c1 | nt | nt | i | nt | nt | nt | nt | nt | nt
O=C(Nc1ccccc1C(=O)O)c1ccc(NC(=O)c2ccc(Br)o2)cc1 | -1.38 | i | i | i | -17.1 | i | nt | nt | nt
Cc1ccc(/C=N/NC(=O)c2ccccc2OCc2cccc(Br)c2)o1 | -2.19 | i | i | -10.4* | -11.2 | i | 30.5%* | i | i
CN1CCC(CC(C(=O)N2CCCC2)(c2ccccc2)c2ccccc2)C1 (stereo not given) | nt | nt | i | nt | nt | nt | nt | nt | nt
COc1ccc(S(=O)(=O)N2CC3CCCN3c3ccc(C(F)(F)F)cc32)cc1 (stereo not given) | nt | i | i | -18.1* | -3.3 | i | 72.5%* | i | 44.0%*
COc1ccc(S(=O)(=O)Oc2ccc(C(=S)N3CCOCC3)cc2OC)cc1 | nt | i | i | i | -8.0 | i | nt | nt | nt
COc1ccc(OC)c(Nc2nc(-c3sc(NC(=O)C(C)(C)C)nc3C)cs2)c1 | 0.72 | i | i | -13.1* | -15.2 | i | 46.0%* | i | i
CCN1/C(=C/c2ccc3cc(C)cc(C)c3[n+]2CC)Sc2cc(C)ccc21 | -0.663 | nt | i | nt | nt | nt | nt | nt | nt
SMILES | KCC2 mod | KCNQ1 block | KCNK3 block | KCNK9 inh | hERG rescue | KCNQ1 pot | KCNK9 block conf | Kir21 sel | HEK293 Tl ctr
CCN(CC)CCNC(=O)CNC(=O)c1nn(-c2ccc(OC)c(OC)c2)c(=O)c2ccccc12 | nt | i | i | i | -6.1 | i | nt | nt | nt
CCCNC(=O)c1c(CSc2ccc(Cl)cc2)noc1C(=O)NCc1ccccc1 | nt | i | i | i | -6.6 | i | i | i | i
Cc1ccccc1N1CCN(C2CCCN(C(=O)c3cnsn3)C2)CC1 (stereo not given) | nt | i | i | i | -10.0 | i | i | i | i
CC1CCN(C(=O)/C=C/c2ccc(C(C)(C)C)cc2)CC1 | -0.938 | i | i | -9.04* | -14.5 | i | 62.5%* | i | 50.0%*
O=c1[nH]c(C2CCCN(S(=O)(=O)c3ccccc3F)C2)nc2c1nnn2Cc1ccccc1Cl (stereo not given) | nt | i | i | i | -8.7 | i | nt | nt | nt
O=C1C(=O)c2c(C(=O)c3ccccc3)coc2-c2ccccc21 | -4 | 7* | i | -14.6* | -32.9 | i | 60.0%* | i | 38.0%*
O=C1OC(c2ccccc2)=C/C1=C/N1CCCCC1 | -0.388 | i | i | i | -7.1 | i | nt | nt | nt
Cc1ccc(C(=O)C2CCN(CC(=O)Nc3ccc4c(c3)OCCO4)CC2)cc1 | -0.569 | i | i | i | -8.4 | i | nt | nt | nt
COc1ccccc1-c1nc(C#N)c(N2CCN(c3ccccc3)CC2)o1 | -0.592 | i | i | -11.5* | -8.4 | i | 44.0%* | i | i
CCOc1ccc(-c2nc(CSCC(=O)NC3CCCc4ccccc43)c(C)o2)cc1 (stereo not given) | -0.237 | 6* | i | -8.3* | -9.1 | i | 43.5%* | i | 42.0%*
CC1CCN(C(=O)CN2C(=O)NC(C)(c3ccc4ccccc4c3)C2=O)CC1 (stereo not given) | nt | nt | i | nt | nt | nt | nt | nt | nt
Cc1ccccc1-n1ncc2c(SCC(=O)NC3CCCC3)ncnc21 | nt | i | i | i | -3.5 | i | nt | nt | nt
CCOc1ccc(-c2noc(CCCC(N)=O)n2)cc1OC | 1.07 | i | i | i | -10.4 | i | nt | nt | nt
